Experimental findings from article PMC10234138 (Journal of Enzyme Inhibition and Medicinal Chemistry, 2023) are described below.

Series [1] relates to four cancer cell lines (A-549, MCF-7, Panc-1, HT-29). Briefly: Antiproliferative assay, average over four cancer cell lines. Format: cell-based, human. The note with it: for GI50: Homo sapiens, read-out: Antiproliferative activity, Average (GI50).
The next series in a line: Cell viability assay. Format: cell-based. The settings on record: human, MCF-10A mammary gland epithelial cells.
Series [2] concerns MCF-7 (breast cancer cell line). As to the kind of experiment: Antiproliferative assay, MCF-7. The note with it: Homo sapiens, MCF7, read-out: Antiproliferative activity IC50 ± SEM, MCF-7. Type of series: cell-based.
The subject of series [3] is A-549 (epithelial cancer cell line). Briefly: Antiproliferative assay, A-549. Format: cell-based. The note with it: Homo sapiens, A549, read-out: Antiproliferative activity IC50 ± SEM, A-549.
Series [4] has as its system Panc-1 (pancreas cancer cell line). Briefly: Antiproliferative assay, Panc-1. Type of series: cell-based. The note with it: Homo sapiens, PANC-1, read-out: Antiproliferative activity IC50 ± SEM, Panc-1.
The test system of series [5] is HT-29 (colon cancer cell line). Briefly: Antiproliferative assay, HT-29. The note with it: Homo sapiens, HT-29, read-out: Antiproliferative activity IC50 ± SEM, HT-29. Format: cell-based.
In another series the test system is Bax. As to the kind of experiment: Bax assay in Panc-1. Format: cell-based, human. The settings on record: Panc-1 cells; for Bax Fold change: vs control untreated cells. A digest of the protocol: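 Bax protein in treated Panc-1 cells, read as concentration in pg/mL. Fold induction is relative to untreated Panc-1 control cells. Staurosporine serves as reference compound.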

Another series relates to Caspase-8. Briefly: Caspase-8 assay in Panc-1. Type of series: cell-based, human. The note with it: Panc-1 cells; for Caspase-8 Fold change: vs control untreated cells.
Another series has as its system Caspase-3. Briefly: Caspase-3 assay in Panc-1. Format: cell-based, human. The settings on record: Panc-1 cells; for Caspase-3 Fold change: vs control untreated cells.
In the next series the target is EGFR^T790M (Homo sapiens, UniProt P00533, T790M). Briefly: biochemical.
The next series deals with EGFR^WT (Homo sapiens, UniProt P00533). As to the kind of experiment: EGFR inhibitory assay. Type of series: biochemical.
Another series concerns Bcl-2. As to the kind of experiment: Bcl-2 assay in Panc-1. The note with it: Panc-1 cells; for Bcl-2 Fold reduction: vs control untreated cells. Format: cell-based, human.
[6] abbreviates: antiproliferative, four cancer cell lines.

Structures are written as SMILES. Several values for one entry are separate records, joined by “and”; a condition that tells them apart may be missing. Equal entries are not always repeated.

EGFR^WT, sequence (P00533 669-1210): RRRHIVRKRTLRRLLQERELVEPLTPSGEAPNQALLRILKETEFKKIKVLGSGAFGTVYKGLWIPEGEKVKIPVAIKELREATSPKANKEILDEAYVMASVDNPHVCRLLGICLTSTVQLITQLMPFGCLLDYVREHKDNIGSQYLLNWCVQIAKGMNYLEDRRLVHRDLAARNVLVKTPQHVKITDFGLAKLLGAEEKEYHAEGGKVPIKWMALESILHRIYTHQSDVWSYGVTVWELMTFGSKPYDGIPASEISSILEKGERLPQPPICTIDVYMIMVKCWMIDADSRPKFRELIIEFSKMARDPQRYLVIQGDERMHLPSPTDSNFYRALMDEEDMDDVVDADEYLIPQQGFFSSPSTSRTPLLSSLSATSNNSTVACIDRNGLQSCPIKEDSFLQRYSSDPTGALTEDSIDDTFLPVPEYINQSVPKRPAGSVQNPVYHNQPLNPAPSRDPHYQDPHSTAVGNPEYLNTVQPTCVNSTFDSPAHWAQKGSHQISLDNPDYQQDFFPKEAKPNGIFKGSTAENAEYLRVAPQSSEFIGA
EGFR^T790M, sequence (P00533 25-1210 T790M): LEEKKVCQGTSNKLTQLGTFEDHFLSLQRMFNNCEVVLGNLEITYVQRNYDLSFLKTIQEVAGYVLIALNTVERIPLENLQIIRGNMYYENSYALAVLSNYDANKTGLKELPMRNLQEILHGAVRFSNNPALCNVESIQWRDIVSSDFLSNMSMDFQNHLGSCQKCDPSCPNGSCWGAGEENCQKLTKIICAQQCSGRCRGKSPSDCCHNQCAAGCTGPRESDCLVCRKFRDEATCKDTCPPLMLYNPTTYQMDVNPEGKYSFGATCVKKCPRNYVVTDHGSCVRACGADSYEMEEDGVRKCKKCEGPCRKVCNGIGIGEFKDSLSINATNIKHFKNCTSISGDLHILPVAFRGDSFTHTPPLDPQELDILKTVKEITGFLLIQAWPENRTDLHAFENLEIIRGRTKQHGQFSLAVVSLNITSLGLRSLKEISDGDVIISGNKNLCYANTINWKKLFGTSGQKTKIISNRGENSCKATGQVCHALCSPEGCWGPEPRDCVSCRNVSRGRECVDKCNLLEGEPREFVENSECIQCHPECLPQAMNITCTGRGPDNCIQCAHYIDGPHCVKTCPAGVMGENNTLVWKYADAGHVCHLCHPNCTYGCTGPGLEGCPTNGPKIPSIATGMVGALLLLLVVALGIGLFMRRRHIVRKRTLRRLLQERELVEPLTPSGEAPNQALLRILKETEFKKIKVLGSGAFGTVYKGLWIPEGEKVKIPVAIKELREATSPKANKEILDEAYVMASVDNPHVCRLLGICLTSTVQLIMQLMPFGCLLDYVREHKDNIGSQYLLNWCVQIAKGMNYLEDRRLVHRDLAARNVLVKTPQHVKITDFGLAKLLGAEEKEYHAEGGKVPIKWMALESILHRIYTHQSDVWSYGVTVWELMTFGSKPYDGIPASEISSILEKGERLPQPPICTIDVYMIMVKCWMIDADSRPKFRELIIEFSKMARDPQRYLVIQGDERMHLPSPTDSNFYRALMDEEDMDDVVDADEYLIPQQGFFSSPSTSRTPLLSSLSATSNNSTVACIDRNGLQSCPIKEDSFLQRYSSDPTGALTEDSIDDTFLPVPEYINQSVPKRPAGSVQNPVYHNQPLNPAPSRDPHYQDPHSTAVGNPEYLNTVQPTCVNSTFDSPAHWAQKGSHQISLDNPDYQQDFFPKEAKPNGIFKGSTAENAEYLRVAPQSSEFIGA

Regarding `O=c1c2[nH]c3ccc(Cl)cc3c2ccn1CCc1ccccc1` [Compound 7a, 6-chloro-2-phenethyl-2,9-dihydro-1H-pyrido[3,4-b]indol-1-one], the GI50 in [1] was determined as 54 nM. For the same compound, the viability at 96 h, 50 µM in the series “Cell viability assay” was determined as 90%. Moreover, the IC50 in series [2] turned out to be 57 ± 5 nM; in [3], 53 ± 5 nM; in [4] it was 51 ± 5 nM; in series [5], 55 ± 5 nM.
In the case of `CO/C=C/c1c(C(=O)NCCc2ccc(N3CCOCC3)cc2)[nH]c2ccc(Cl)cc12` [Compound 5g, (E)-5-chloro-3-(2-methoxyvinyl)-N-(4-morpholinophenethyl)-1H-indole-2-carboxamide], the entries for the “Bax Conc” value in the series with Bax and in the series with Bax (listed as 5 g) were 299.40 pg/mL and 299 pg/mL, respectively. For the same compound, the “Bax Fold change” value in the series with Bax came to 36. Besides, in the series with Caspase-8, the “Caspase-8 Conc” value came out at 1.97 ng/mL. Besides, in the series with Caspase-8, the “Caspase-8 Fold change” value turned out to be 23. Besides, the “Caspase-3 Conc” value with Caspase-3 turned out to be 542.5 ± 5.0 pg/mL. The “Caspase-3 Fold change” value with Caspase-3 was 8.3; with Caspase-3 (listed as 5 g) it was “approximately 8”. In series [1], the GI50 came out at 31 nM. In addition, in the series “Cell viability assay”, the viability at 96 h, 50 µM came out at 89%. The IC50 in series [2] was determined as 32 ± 3 nM; in [3] it was 30 ± 3 nM; in [4] it was 30 ± 3 nM; on EGFR^T790M, 11.9 ± 3 nM; in [5], 32 ± 3 nM; at EGFR^WT, 74 ± 5 nM. The “Bcl-2 Conc” value with Bcl-2 amounted to 0.84 ng/mL. For the same compound, the “Bcl-2 Fold reduction” value with Bcl-2 came out at 6.
Consider `CO/C=C/c1c(C(=O)NCc2nc3ccccc3[nH]2)[nH]c2ccc(Cl)cc12` [Compound 6f, (E)-N-((1H-benzo[d]imidazol-2-yl)methyl)-5-chloro-3–(2-methoxyvinyl)-1H-indole-2-carboxamide], for which, in series [1], the GI50 turned out to be 41 nM. For the same compound, the viability at 96 h, 50 µM in the series “Cell viability assay” is 89%. Also, the half-inhibitory concentration (IC50) in [2] is 42 ± 4 nM; in series [3], 40 ± 4 nM; in [4] it was 38 ± 4 nM; in series [5] it was 42 ± 4 nM; at EGFR^WT, 93 ± 6 nM.
For `CO/C=C/c1c(C(=O)NC2c3ccccc3-c3ccccc32)[nH]c2ccc(Cl)cc12` [Compound 6b, (E)-5-chloro-N-(9H-fluoren-9-yl)-3-(2-methoxyvinyl)-1H-indole-2-carboxamide], in [1], the GI50 amounted to 102 nM. Moreover, the viability at 96 h, 50 µM in “Cell viability assay” was determined as 87%. The IC50 in [2] stood at 105 ± 10 nM; in series [3], 102 ± 10 nM; in [4] it was 97 ± 10 nM; in series [5] it was 104 ± 10 nM.
In the case of `CO/C=C/c1c(C(=O)NCCc2ccc(N3CCCCC3)cc2)[nH]c2ccc(Cl)cc12` [Compound 5b, (E)-5-chloro-3–(2-methoxyvinyl)-N-(4-(piperidin-1-yl)phenethyl)-1H-indole-2-carboxamide], the GI50 in series [1] turned out to be 77 nM. This compound also registered a viability at 96 h, 50 µM in “Cell viability assay” of 89%. Further, the IC50 was found to be 79 ± 7 nM in series [2], 76 ± 7 nM in [3], 75 ± 7 nM in series [4] and 78 ± 7 nM in series [5].
Take `CO/C=C/c1c(C(=O)NCCc2ccc(N3CCCC3C)cc2)[nH]c2ccc(Cl)cc12` (stereo not drawn) [Compound 5f, (E)-5-chloro-3-(2-methoxyvinyl)-N-(4-(2-methylpyrrolidin-1-yl)phenethyl)-1H-indole-2-carboxamide]: the “Bax Conc” value with Bax was 305 pg/mL and 305.50 pg/mL. For the same compound, in the series on Bax, the “Bax Fold change” value stood at 37. For the same compound, in the series with Caspase-8, the “Caspase-8 Conc” value stood at 2.10 ng/mL. In the series with Caspase-8, the “Caspase-8 Fold change” value is 25. In the series with Caspase-3, the “Caspase-3 Conc” value came to 560.2 ± 5.0 pg/mL. Further, in [1], the GI50 amounted to 29 nM. In “Cell viability assay”, this compound had a viability at 96 h, 50 µM of 87%. For the same compound, the IC50 in [2] turned out to be 30 ± 3 nM; in series [3], 28 ± 3 nM; in series [4] it was 27 ± 3 nM; at EGFR^T790M it was 9.5 ± 2 nM; in series [5], 30 ± 3 nM; against EGFR^WT, 68 ± 4 nM. Further, the “Bcl-2 Conc” value with Bcl-2 was 0.80 ng/mL. The “Bcl-2 Fold reduction” value in the series with Bcl-2 was 6.
In the case of `CN[C@@H]1C[C@H]2O[C@@](C)([C@@H]1OC)n1c3ccccc3c3c4c(c5c6ccccc6n2c5c31)C(=O)NC4` [Staurosporine, reference compound], the “Bax Conc” value in the series on Bax is 276 pg/mL and 276.20 pg/mL. In the series on Caspase-8, the “Caspase-8 Conc” value came to 1.75 ng/mL and the “Caspase-8 Fold change” value was 21. In the series on Caspase-3, the “Caspase-3 Conc” value amounted to 503.2 ± 4.0 pg/mL and the “Caspase-3 Fold change” value amounted to 7.6. In the series on Bcl-2, the “Bcl-2 Conc” value amounted to 0.98 ng/mL and the “Bcl-2 Fold reduction” value came to 5.
As for `O=c1c2[nH]c3ccc(Cl)cc3c2ccn1CCc1ccc(N2CCCCC2)cc1` [Compound 7b, 6-chloro-2–(4-(piperidin-1-yl)phenethyl)-2,9-dihydro-1H-pyrido[3,4-b]indol-1-one], in series [1], the GI50 is 57 nM. In the series “Cell viability assay”, this compound registered a viability at 96 h, 50 µM of 89%. Also, the half-inhibitory concentration (IC50) in series [2] stood at 59 ± 6 nM; in series [3] it was 57 ± 6 nM; in series [4], 55 ± 5 nM; in [5] it was 57 ± 6 nM.
`CO/C=C/c1c(C(=O)N2CCN(c3ccccc3)CC2)[nH]c2ccc(Cl)cc12` [Compound 6d, (E)-(5-chloro-3–(2-methoxyvinyl)-1H-indol-2-yl)(4-phenylpiperazin-1-yl) methanone]: the GI50 in series [1] worked out at 85 nM. The viability at 96 h, 50 µM in the series “Cell viability assay” is 89%. Moreover, the IC50 in series [2] was found to be 87 ± 8 nM; in series [3] it was 85 ± 8 nM; in series [4], 81 ± 8 nM; in series [5], 85 ± 8 nM.
In the case of `CO/C=C/c1c(C(=O)NCCc2ccccc2)[nH]c2ccc(Cl)cc12` [Compound 5a, (E)-5-Chloro-3–(2-methoxyvinyl)-N-phenethyl-1H-indole-2-carboxamide], the GI50 in series [1] came to 76 nM. Also, in series [1] (setting [6]), the “fold less potent than compound 5f (GI50)” value is 2.5 fold. This compound also displayed a viability at 96 h, 50 µM in “Cell viability assay” of 91%. Further, the IC50 in [2] was 79 ± 8 nM; in series [3], 75 ± 8 nM; in [4], 73 ± 7 nM; in [5], 75 ± 8 nM.
Turning to `CO/C=C/c1c(C(=O)NCc2ccccc2)[nH]c2ccc(Cl)cc12` [Compound 6c, (E)-N-benzyl-5-chloro-3-(2-methoxyvinyl)-1H-indole-2-carboxamide], the GI50 in [1] is 66 nM. For the same compound, the viability at 96 h, 50 µM in “Cell viability assay” is 85%. The IC50 in series [2] was 69 ± 6 nM; in series [3], 67 ± 6 nM; in series [4], 62 ± 6 nM; in [5], 64 ± 6 nM.
On to `CO/C=C/c1c(C(=O)NC(CO)Cc2ccccc2)[nH]c2ccc(Cl)cc12` (stereo not drawn) [Compound 6a, (E)-5-chloro-N-(1-hydroxy-3-phenylpropan-2-yl)-3-(2-methoxyvinyl)-1H-indole-2-carboxamide], for which the concentration for 50% growth inhibition (GI50) in series [1] is 89 nM. The viability at 96 h, 50 µM in the series “Cell viability assay” worked out at 86%. In addition, the IC50 in [2] came to 92 ± 9 nM; in series [3], 89 ± 9 nM; in series [4] it was 85 ± 9 nM; in series [5] it was 89 ± 9 nM.
As to `CO/C=C/c1c(C(=O)NCCc2ccc(N(C)C)cc2)[nH]c2ccc(Cl)cc12` [Compound 5d, (E)-5-chloro-N-(4-(dimethylamino)phenethyl)-3-(2-methoxyvinyl)-1H-indole-2-carboxamide], the 50% growth inhibitory concentration (GI50) in series [1] was 36 nM. The compound further registered a viability at 96 h, 50 µM in “Cell viability assay” of 89%. Also, the IC50 in [2] is 38 ± 3 nM; in series [3] it was 34 ± 4 nM; in series [4], 35 ± 3 nM; in series [5], 38 ± 4 nM; on EGFR^WT, 85 ± 5 nM.
With `CO/C=C/c1c(C(=O)NCCc2ccc(N3CCCC3)cc2)[nH]c2ccc(Cl)cc12` [Compound 5e, (E)-5-chloro-3-(2-methoxyvinyl)-N-(4-(pyrrolidin-1-yl)phenethyl)-1H-indole-2-carboxamide], in series [1], the GI50 was determined as 70 nM. In “Cell viability assay”, this compound yielded a viability at 96 h, 50 µM of 90%. The IC50 amounted to 73 ± 7 nM in series [2], 70 ± 7 nM in [3], 67 ± 7 nM in series [4] and 71 ± 7 nM in series [5].
On to `CO/C=C/c1c(C(=O)NCCc2cccc(N3CCCCC3)c2)[nH]c2ccc(Cl)cc12` [Compound 5c, (E)-5-chloro-3–(2-methoxyvinyl)-N-(3-(piperidin-1-yl)phenethyl)-1H-indole-2-carboxamide], for which the concentration for 50% growth inhibition (GI50) in series [1] was 47 nM. Moreover, the “fold more potent than compound 5b (GI50)” value in series [1] (setting [6]) turned out to be 1.6 fold. Also, the viability at 96 h, 50 µM in the series “Cell viability assay” came out at 87%. The IC50 in series [2] was 49 ± 5 nM; in series [3], 45 ± 5 nM; in [4], 45 ± 5 nM; in series [5] it was 47 ± 5 nM; against EGFR^WT, 102 ± 7 nM.
With `C#Cc1cccc(Nc2ncnc3cc(OCCOC)c(OCCOC)cc23)c1` [Erlotinib, reference compound], the GI50 in [1] was found to be 33 nM. Further, the half-inhibitory concentration (IC50) in series [2] came to 40 ± 3 nM; in series [3], 30 ± 3 nM; in series [4] it was 30 ± 3 nM; in series [5], 30 ± 3 nM.
For `CO/C=C/c1c(C(=O)N2CCC(Cc3ccccc3)CC2)[nH]c2ccc(Cl)cc12` [Compound 6e, (E)-(4-benzylpiperidin-1-yl)(5-chloro-3–(2-methoxyvinyl)-1H-indol-2-yl) methanone], the GI50 in series [1] stood at 45 nM. The compound further showed a viability at 96 h, 50 µM in “Cell viability assay” of 91%. Moreover, the IC50 amounted to 47 ± 5 nM in series [2]; 45 ± 5 nM in series [3]; 43 ± 4 nM in series [4]; 45 ± 5 nM in [5]; 98 ± 7 nM against EGFR^WT.
